# Active and inactive are the calls of the source. No cut-off for these calls is given here.
# What was measured:
# [1] = biological target: Tyrosine-protein kinase JAK2 (Homo sapiens, UniProt O60674); assay: Inhibition of recombinant JAK2
# [2] = biological target: T1, Tyrosine-protein kinase JAK3 (Homo sapiens, UniProt P52333); assay: Inhibition of recombinant JAK3
# T1 sequence (P52333 whole entry): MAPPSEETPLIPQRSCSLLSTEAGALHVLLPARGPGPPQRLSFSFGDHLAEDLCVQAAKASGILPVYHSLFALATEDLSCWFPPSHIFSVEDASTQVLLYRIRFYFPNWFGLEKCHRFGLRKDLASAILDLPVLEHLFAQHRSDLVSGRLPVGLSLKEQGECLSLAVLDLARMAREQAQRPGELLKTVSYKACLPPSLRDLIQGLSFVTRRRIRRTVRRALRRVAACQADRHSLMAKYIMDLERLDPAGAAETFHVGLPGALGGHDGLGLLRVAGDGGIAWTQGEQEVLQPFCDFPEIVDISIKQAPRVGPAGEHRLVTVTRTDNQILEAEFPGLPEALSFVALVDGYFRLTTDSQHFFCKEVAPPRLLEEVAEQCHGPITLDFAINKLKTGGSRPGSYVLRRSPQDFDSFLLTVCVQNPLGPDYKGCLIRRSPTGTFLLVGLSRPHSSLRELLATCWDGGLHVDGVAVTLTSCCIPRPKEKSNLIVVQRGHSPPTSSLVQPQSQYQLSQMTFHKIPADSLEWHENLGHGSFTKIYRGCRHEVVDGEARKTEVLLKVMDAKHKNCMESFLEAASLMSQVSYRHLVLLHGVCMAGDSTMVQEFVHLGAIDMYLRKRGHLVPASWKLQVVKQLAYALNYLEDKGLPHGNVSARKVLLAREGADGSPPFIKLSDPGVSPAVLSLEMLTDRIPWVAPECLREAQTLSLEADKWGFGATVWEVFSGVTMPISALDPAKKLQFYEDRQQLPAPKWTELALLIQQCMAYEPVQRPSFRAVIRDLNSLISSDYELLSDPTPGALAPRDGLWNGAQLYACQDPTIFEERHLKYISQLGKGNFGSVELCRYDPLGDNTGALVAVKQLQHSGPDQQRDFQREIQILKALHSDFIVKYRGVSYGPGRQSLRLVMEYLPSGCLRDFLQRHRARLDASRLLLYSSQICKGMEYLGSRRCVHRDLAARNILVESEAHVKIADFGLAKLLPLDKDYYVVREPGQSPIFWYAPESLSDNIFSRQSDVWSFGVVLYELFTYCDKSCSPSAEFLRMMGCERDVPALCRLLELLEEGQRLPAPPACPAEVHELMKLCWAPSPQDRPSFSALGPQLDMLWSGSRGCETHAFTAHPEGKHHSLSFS
# [3] = biological target: T1, Tyrosine-protein kinase JAK3; assay: Inhibition of JAK3 in […] assessed as inhibition of IL2-induced STAT5 phosphorylation by flow cytometry; type: cell-based
# [4] = system: BaF3; assay: Antitumor activity against JAK2 V617F mutant harboring mouse sBA/F3 cells xenografted in BALB/c mouse assessed as reduced splenomegaly at 15 mg/kg, po bid for 32 days; type: functional, organism-based; parameters: dose 15 mg/kg
# In short: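 Leukemia induced in BALB/c mice (n = 12/group) by iv injection of 1 million mJAK2(V617F)-Ba/F3 cells. Dosing began 1 week after implantation: 15 mg/kg oral gavage b.i.d. as a suspension in 5% methylcellulose, or vehicle alone, until day 32 or moribundity. Spleens were harvested and weighed after sacrifice on day 32.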
# [5] = biological target: ALK tyrosine kinase receptor (Homo sapiens, UniProt Q9UM73); assay: Inhibition of ALK
# Sequence of ALK tyrosine kinase receptor (Q9UM73 whole entry): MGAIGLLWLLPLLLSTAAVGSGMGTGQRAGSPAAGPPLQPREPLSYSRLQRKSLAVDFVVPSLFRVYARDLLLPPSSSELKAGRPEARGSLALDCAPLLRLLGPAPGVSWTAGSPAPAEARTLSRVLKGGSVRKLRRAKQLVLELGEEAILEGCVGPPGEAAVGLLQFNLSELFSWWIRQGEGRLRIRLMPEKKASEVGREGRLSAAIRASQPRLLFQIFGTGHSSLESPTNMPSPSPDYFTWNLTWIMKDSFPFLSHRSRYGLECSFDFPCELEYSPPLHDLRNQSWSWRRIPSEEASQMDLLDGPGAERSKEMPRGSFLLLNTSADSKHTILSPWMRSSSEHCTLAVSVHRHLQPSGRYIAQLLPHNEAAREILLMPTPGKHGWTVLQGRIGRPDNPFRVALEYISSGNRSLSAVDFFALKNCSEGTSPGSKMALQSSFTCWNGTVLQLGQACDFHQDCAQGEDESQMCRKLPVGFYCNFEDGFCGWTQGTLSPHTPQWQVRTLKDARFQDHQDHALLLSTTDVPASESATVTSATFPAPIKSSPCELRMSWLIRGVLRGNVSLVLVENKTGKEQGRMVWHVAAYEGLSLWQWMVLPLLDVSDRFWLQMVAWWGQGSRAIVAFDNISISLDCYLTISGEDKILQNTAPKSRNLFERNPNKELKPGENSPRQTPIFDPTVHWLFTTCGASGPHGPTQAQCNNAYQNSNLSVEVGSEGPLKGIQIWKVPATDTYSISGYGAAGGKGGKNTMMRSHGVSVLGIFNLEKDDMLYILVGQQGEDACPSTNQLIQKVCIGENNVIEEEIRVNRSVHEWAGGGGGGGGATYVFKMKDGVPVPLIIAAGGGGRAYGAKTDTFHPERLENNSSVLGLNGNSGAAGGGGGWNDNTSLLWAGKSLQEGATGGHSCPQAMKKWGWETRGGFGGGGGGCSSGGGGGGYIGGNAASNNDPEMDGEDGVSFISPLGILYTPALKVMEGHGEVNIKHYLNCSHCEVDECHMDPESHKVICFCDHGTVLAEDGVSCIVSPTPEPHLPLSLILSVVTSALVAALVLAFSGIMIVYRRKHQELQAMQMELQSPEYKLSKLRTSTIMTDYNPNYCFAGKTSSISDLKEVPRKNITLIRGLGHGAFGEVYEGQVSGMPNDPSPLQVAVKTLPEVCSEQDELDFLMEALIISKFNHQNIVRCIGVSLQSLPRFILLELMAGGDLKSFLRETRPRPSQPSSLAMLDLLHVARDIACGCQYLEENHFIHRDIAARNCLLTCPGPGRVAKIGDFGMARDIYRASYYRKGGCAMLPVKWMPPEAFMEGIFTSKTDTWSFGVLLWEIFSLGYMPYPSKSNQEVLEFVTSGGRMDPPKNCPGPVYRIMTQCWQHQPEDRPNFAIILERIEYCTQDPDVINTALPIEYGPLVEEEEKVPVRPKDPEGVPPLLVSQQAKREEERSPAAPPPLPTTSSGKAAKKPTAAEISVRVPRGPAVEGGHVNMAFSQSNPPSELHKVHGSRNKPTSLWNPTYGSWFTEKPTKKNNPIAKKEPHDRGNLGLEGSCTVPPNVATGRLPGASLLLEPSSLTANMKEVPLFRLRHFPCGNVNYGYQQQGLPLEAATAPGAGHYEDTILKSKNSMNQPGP
# [6] = Oral bioavailability life in CB17 mouse at 10 mg/kg by LC/MS/MS method; type: ADME, organism-based; details: in vivo
# In short: (§1)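 Male Charles River Sprague-Dawley rats and Fox Chase SCID (CB-17) mice, dosed iv or po. Plasma drug concentrations measured by a specific LC/MS/MS method. Pharmacokinetic parameters are reported as mean values.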
# [7] = AUC (0 to infinity) in CB17 mouse at 10 mg/kg, po by LC/MS/MS method; type: ADME, organism-based; parameters: time infinity, dose 10 mg/kg, route oral; details: plasma; in short: as §1
# [8] = AUC (0 to infinity) in Sprague-Dawley rat at 1.8 mg/kg, iv by LC/MS/MS method; type: ADME, organism-based; parameters: time infinity, dose 1.8 mg/kg, route intravenous; details: plasma; in short: as §1
# [9] = Half life in CB17 mouse at 9 mg/kg, iv by LC/MS/MS method; type: ADME, organism-based; parameters: dose 9 mg/kg, route intravenous; details: in vivo; in short: as §1
# [10] = Tmax in CB17 mouse at 10 mg/kg, po by LC/MS/MS method; type: ADME, organism-based; parameters: dose 10 mg/kg, route oral; details: in vivo; in short: as §1
# [11] = Tmax in Sprague-Dawley rat at 10 mg/kg, po by LC/MS/MS method; type: ADME, organism-based; parameters: dose 10 mg/kg, route oral; details: in vivo; in short: as §1
# [12] = Half life in Sprague-Dawley rat at 1.8 mg/kg, iv by LC/MS/MS method; type: ADME, organism-based; parameters: dose 1.8 mg/kg, route intravenous; details: in vivo; in short: as §1
# [13] = Volume of distribution at steady state in CB17 mouse at 9 mg/kg, iv by LC/MS/MS method; type: ADME, organism-based; parameters: dose 9 mg/kg, route intravenous; details: in vivo, read-out: Vdss; in short: as §1
# [14] = system: Mus musculus; assay: Improvement in survival of BALB/c mouse xenografted with JAK2 V617F mutant harboring mouse Ba/F3 cells assessed as survival days at 15 mg/kg, po bid for 32 days; type: functional, BaF3
# In short: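 BALB/c mice (n = 12/group) received one million mJAK2-Ba/F3 cells (murine Ba/F3 carrying mutant V617F JAK2) intravenously. Treatment started 1 week after implantation. Dosing was 15 mg/kg by oral gavage twice daily as a suspension in 5% methylcellulose, with a vehicle-only control group. Dosing continued until day 32 or moribundity. Survival was shown as Kaplan-Meier plots, and unrelated cage deaths were censored.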
# [15] = AUC (0 to infinity) in CB17 mouse at 9 mg/kg, iv by LC/MS/MS method; type: ADME, organism-based; parameters: time infinity, dose 9 mg/kg, route intravenous; details: plasma; in short: as §1
# [16] = Clearance in CB17 mouse at 9 mg/kg, iv by LC/MS/MS method; type: ADME, organism-based; parameters: dose 9 mg/kg, route intravenous; details: in vivo; in short: as §1
# [17] = Cmax in CB17 mouse at 9 mg/kg, iv by LC/MS/MS method; type: ADME, organism-based; parameters: dose 9 mg/kg, route intravenous; details: in vivo; in short: as §1
# [18] = Oral bioavailability in Sprague-Dawley rat at 10 mg/kg by LC/MS/MS method; type: ADME, organism-based; details: in vivo; in short: as §1
# [19] = Clearance in Sprague-Dawley rat at 1.8 mg/kg, iv by LC/MS/MS method; type: ADME, organism-based; parameters: dose 1.8 mg/kg, route intravenous; details: in vivo; in short: as §1
# [20] = Cmax in Sprague-Dawley rat at 10 mg/kg, po by LC/MS/MS method; type: ADME, organism-based; parameters: dose 10 mg/kg, route oral; details: in vivo; in short: as §1
# [21] = Cmax in Sprague-Dawley rat at 1.8 mg/kg, iv by LC/MS/MS method; type: ADME, organism-based; parameters: dose 1.8 mg/kg, route intravenous; details: in vivo; in short: as §1
# [22] = Cmax in CB17 mouse at 10 mg/kg, po by LC/MS/MS method; type: ADME, organism-based; parameters: dose 10 mg/kg, route oral; details: in vivo; in short: as §1
# [23] = Volume of distribution at steady state in Sprague-Dawley rat at 1.8 mg/kg, iv by LC/MS/MS method; type: ADME, organism-based; parameters: dose 1.8 mg/kg, route intravenous; details: in vivo, read-out: Vdss; in short: as §1
# [24] = biological target: T2, Mitogen-activated protein kinase kinase kinase kinase 2 (Homo sapiens, UniProt Q12851); assay: Inhibition of GCK
# T2 sequence (Q12851 whole entry): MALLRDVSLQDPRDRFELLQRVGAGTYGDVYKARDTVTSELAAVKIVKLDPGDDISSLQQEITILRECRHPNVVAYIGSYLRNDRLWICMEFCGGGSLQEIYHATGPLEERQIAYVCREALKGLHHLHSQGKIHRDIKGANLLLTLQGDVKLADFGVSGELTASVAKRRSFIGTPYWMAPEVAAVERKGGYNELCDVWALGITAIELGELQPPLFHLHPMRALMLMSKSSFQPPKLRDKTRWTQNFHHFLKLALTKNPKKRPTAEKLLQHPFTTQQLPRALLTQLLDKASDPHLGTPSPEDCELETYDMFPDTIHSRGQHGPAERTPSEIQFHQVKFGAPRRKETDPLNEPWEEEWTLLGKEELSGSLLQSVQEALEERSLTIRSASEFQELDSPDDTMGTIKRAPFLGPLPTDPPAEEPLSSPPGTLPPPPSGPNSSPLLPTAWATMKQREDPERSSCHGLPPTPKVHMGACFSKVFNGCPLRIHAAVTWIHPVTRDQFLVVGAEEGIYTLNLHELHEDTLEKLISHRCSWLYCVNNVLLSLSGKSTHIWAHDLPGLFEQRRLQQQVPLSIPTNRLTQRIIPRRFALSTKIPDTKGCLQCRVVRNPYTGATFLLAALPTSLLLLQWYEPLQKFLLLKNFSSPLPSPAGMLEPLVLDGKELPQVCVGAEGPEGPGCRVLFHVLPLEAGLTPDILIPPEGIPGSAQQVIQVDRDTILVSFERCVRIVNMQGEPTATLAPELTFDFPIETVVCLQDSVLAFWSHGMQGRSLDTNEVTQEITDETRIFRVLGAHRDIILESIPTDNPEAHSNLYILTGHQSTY
# [25] = Half life in Sprague-Dawley rat at 10 mg/kg, po by LC/MS/MS method; type: ADME, organism-based; parameters: dose 10 mg/kg, route oral; details: in vivo; in short: as §1
# [26] = AUC (0 to infinity) in Sprague-Dawley rat at 10 mg/kg, po by LC/MS/MS method; type: ADME, organism-based; parameters: time infinity, dose 10 mg/kg, route oral; details: plasma; in short: as §1
# [27] = biological target: Mast/stem cell growth factor receptor Kit (Homo sapiens, UniProt P10721); assay: Inhibition of cKit
# Sequence of Mast/stem cell growth factor receptor Kit (P10721 whole entry): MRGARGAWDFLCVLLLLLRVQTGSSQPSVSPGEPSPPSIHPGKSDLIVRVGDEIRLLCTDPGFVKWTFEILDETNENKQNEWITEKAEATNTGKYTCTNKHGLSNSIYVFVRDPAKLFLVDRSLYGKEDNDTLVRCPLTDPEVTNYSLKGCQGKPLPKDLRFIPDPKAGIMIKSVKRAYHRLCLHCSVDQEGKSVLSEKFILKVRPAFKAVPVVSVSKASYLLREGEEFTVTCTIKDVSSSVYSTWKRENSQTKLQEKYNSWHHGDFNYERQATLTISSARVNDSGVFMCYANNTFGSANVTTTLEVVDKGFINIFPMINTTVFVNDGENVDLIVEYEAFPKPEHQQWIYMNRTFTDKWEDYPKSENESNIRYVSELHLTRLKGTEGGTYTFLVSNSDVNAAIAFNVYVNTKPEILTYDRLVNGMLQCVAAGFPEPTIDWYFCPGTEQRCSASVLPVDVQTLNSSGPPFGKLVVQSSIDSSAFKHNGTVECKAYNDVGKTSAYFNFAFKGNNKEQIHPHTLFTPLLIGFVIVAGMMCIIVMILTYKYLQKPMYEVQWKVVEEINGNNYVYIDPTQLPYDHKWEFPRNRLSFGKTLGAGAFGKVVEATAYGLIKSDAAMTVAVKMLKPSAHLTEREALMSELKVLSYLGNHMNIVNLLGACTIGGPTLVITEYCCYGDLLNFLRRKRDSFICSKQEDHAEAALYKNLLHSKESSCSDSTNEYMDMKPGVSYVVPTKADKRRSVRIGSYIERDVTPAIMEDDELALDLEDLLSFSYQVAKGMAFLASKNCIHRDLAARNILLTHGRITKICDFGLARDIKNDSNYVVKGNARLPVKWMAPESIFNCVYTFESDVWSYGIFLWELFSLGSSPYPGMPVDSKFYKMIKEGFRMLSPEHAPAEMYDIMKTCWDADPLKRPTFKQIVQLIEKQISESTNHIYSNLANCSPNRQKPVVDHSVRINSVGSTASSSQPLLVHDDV
# [28] = Half life in CB17 mouse at 10 mg/kg, po by LC/MS/MS method; type: ADME, organism-based; parameters: dose 10 mg/kg, route oral; details: in vivo; in short: as §1
# Sequence of Tyrosine-protein kinase JAK2 (O60674 whole entry): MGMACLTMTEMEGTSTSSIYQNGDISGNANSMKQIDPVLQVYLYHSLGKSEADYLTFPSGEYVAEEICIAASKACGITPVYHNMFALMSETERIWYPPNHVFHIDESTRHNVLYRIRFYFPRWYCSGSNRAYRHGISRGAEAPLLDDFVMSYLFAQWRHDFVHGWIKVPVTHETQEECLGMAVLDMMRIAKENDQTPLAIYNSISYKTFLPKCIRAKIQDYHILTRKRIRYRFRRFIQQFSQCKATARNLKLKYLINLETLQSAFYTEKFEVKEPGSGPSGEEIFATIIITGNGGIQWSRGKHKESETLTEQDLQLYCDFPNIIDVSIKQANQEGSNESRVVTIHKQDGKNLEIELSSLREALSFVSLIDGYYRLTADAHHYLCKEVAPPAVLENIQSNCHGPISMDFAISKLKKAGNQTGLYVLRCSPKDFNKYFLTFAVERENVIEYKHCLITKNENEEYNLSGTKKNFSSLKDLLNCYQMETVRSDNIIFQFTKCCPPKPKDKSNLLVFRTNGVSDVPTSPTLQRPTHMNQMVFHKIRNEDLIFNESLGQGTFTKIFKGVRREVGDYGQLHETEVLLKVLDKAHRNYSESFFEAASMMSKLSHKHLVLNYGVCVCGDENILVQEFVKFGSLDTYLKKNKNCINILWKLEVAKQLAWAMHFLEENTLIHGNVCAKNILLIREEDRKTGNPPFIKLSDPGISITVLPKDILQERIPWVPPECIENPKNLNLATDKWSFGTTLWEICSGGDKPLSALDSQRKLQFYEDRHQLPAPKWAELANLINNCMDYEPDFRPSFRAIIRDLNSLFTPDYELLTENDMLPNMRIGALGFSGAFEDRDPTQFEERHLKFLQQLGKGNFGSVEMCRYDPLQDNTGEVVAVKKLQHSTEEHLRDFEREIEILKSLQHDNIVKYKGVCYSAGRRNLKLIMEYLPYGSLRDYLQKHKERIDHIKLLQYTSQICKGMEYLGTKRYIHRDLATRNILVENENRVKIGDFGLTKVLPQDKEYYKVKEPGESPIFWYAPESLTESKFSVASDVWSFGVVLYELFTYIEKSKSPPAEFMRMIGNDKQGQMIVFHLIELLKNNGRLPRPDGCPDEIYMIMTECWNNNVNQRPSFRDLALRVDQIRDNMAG
structure (smiles),measurement,setting,value
Clc1cnc2[nH]cc(-c3ccccc3)c2c1,Ki,[1],0.26 µM
c1ccc(-c2ncnc3[nH]ccc23)cc1,Ki,[1],0.48 µM
"O=C1Nc2ccccc2-c2ccnc3[nH]cc(c23)C1c1ccc(O)cc1 (single isomer, unassigned; atropisomer 2)",Ki,[2],0.006 µM
"O=C1Nc2ccccc2-c2ccnc3[nH]cc(c23)C1c1ccc(O)cc1 (single isomer, unassigned; atropisomer 1)",IC50,[3],1.53 µM
same,Ki,[2],0.0055 µM
O=C1Nc2ccccc2-c2ccnc3[nH]cc(c23)C1c1ccc(O)cc1 (stereo not given) [listing 1 of 2 here],Activity,[4],Active
O=C1Nc2ccccc2-c2ccnc3[nH]cc(c23)C1c1ccc(O)cc1 (stereo not given) [listing 2 of 2 here],Ki,[5],0.017 µM
same,bioavailability,[6],66.1%
same,AUC(0-inf),[7],8300 ng·h/mL
same,AUC(0-inf),[8],1260 ng·h/mL
same,half-life,[9],2.7 h
same,Tmax,[10],2 h
same,Tmax,[11],3 h
same,half-life,[12],3.4 h
same,Vd,[13],2.3 L/kg
same,Survival,[14],32 days
same,AUC(0-inf),[15],12500 ng·h/mL
same,clearance,[16],12.1 mL/min/kg
same,Cmax,[17],7300 ng/mL
same,bioavailability,[18],100%
same,clearance,[19],23.8 mL/min/kg
same,Cmax,[20],1080 ng/mL
same,Cmax,[21],700 ng/mL
same,Cmax,[22],1000 ng/mL
same,Vd,[23],5.7 L/kg
same,IC50,[24],0.34 µM
same,half-life,[25],3.6 h
same,AUC(0-inf),[26],7700 ng·h/mL
same,Ki,[27],0.19 µM
same,half-life,[28],3.2 h

# Reference: ChEMBL document CHEMBL1154754, “Janus kinase 2 inhibitors. Synthesis and characterization of a novel polycyclic azaindole” (J Med Chem, 2009)
